Active and inactive are the calls of the source. The calls are words filed in the database; no cut-off is given here.
How the values were obtained:
[1] = target: Histone-lysine N-methyltransferase, H3 lysine-79 specific (Homo sapiens, UniProt Q8TEK3); assay: Binding affinity to recombinant human N-terminal GST-tagged DOT1L (1 to 420 residues) expressed in Escherichia coli BL21 (DE3) assessed as increase in melting temperature incubated for 1 min by 1,8-ANS probe based thermal shift assay
Bone marrow cell [2] = assay: Antiproliferative activity against mouse bone marrow cell transformed with MLL-AF9 assessed as reduction in cell growth measured after 6 days by hemocytometry; type: functional, cell-based; details: 144 h
Bone marrow cell [3] = assay: Antiproliferative activity against mouse bone marrow cell transformed with MLL-AF9 assessed as reduction in cell growth measured after 9 days by hemocytometry; type: functional, cell-based; details: 216 h
Bone marrow cell [4] = assay: Antiproliferative activity against mouse bone marrow cell transformed with MLL-AF9 assessed as reduction in cell growth at 30 uM measured after 11 days by hemocytometry relative to control; type: functional; details: 264 h, time 11 day
[5] = target: T1, Histone H3 methyltransferase DOT1 variant d (Mus musculus) (UniProt Q679P4); assay: Inhibition of DOT1L in mouse bone marrow cell transformed with MLL-AF9 cells assessed as reduction in H3K79 methylation measured after 9 days by Western blot analysis; type: cell-based; details: dose 1-30 µM, time 9.0 day
T1 sequence (whole entry): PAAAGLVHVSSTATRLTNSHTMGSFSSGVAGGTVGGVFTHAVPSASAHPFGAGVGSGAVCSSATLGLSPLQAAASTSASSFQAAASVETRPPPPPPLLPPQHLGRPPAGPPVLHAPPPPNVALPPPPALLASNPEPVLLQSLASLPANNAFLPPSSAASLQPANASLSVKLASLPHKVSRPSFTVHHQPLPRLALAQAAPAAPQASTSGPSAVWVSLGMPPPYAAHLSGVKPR

[6] = target: T1, Histone H3 methyltransferase DOT1 variant d (Mus musculus); assay: Inhibition of DOT1L in mouse bone marrow cell transformed with MLL-AF9 cells assessed as reduction in H3K4me3 methylation at 1 to 30 uM measured after 6 days by Western blot analysis; type: cell-based; details: dose 1-30 µM, time 6.0 day
[7] = target: T1, Histone H3 methyltransferase DOT1 variant d (Mus musculus); assay: Inhibition of DOT1L in mouse bone marrow cell transformed with MLL-AF9 cells assessed as reduction in […] methylation at 1 to 30 uM measured after 6 days by Western blot analysis; type: cell-based; details: dose 1-30 µM, time 6.0 day
Bone marrow cell [8] = assay: Induction of cell differentiation in mouse bone marrow cells transformed with MLL-AF9 assessed as change in morphology incubated for 6 days by Wright-Giemsa staining based inverted microscopy; type: functional; details: dose 1-30 µM, time 6.0 day
Method in brief: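 Cells taken on day 6 of the proliferation culture (MLL-AF9 murine line, IMDM + 15% FBS + IL-3, re-dosed at each split, 0.3% DMSO). Cytospun onto slides, Wright-Giemsa stained, and imaged under bright field on an inverted microscope to assess morphology.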

[9] = target: DNA (cytosine-5)-methyltransferase 1 (Homo sapiens, UniProt P26358); assay: Inhibition of recombinant human DNMT1 using poly(dl-dC) as substrate by hotspot assay; details: read-out: IC50
DNA (cytosine-5)-methyltransferase 1, sequence (P26358 whole entry): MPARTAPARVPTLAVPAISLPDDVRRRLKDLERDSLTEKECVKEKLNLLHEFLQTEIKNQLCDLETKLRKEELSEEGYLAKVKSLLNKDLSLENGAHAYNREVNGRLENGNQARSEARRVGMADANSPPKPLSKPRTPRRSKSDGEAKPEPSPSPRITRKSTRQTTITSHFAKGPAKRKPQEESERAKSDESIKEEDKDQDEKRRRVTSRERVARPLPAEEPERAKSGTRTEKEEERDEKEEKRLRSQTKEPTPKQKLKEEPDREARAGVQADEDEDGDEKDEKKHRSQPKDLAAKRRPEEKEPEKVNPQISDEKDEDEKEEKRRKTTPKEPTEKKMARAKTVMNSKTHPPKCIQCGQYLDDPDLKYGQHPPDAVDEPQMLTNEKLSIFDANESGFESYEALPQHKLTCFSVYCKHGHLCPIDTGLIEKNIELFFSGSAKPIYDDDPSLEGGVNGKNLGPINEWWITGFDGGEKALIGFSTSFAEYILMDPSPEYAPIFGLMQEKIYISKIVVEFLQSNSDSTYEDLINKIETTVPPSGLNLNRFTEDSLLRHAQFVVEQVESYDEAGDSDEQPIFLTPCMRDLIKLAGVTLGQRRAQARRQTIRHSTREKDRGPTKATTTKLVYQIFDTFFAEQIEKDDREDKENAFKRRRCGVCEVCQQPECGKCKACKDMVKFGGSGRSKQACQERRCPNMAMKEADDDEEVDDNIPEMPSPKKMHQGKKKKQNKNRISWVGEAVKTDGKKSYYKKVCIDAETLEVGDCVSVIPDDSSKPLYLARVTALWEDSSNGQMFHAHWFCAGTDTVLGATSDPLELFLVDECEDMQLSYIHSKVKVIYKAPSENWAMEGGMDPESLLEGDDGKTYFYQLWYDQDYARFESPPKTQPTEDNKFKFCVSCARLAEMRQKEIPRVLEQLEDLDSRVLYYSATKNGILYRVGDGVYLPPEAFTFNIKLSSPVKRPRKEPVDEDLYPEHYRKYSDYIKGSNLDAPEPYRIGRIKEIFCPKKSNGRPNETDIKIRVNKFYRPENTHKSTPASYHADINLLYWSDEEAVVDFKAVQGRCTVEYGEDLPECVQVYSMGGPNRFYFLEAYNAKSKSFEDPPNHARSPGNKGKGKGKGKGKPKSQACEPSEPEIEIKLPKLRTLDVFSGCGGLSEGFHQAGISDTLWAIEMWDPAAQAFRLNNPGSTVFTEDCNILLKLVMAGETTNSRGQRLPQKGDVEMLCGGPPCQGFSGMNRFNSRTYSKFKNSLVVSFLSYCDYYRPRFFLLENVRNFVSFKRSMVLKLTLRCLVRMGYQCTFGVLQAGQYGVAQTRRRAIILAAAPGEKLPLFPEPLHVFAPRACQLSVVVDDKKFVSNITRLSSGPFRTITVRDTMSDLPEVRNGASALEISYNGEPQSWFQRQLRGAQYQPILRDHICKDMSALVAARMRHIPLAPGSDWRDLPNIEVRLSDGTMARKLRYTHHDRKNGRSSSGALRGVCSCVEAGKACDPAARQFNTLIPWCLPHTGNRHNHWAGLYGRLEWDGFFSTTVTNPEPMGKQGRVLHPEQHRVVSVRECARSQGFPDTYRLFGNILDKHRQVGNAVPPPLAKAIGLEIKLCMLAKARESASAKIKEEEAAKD

[10] = target: Histone-lysine N-methyltransferase EZH2 (Homo sapiens, UniProt Q15910); assay: Inhibition of recombinant human EZH2 using core histone as substrate by hotspot assay
Histone-lysine N-methyltransferase EZH2, sequence (Q15910 whole entry): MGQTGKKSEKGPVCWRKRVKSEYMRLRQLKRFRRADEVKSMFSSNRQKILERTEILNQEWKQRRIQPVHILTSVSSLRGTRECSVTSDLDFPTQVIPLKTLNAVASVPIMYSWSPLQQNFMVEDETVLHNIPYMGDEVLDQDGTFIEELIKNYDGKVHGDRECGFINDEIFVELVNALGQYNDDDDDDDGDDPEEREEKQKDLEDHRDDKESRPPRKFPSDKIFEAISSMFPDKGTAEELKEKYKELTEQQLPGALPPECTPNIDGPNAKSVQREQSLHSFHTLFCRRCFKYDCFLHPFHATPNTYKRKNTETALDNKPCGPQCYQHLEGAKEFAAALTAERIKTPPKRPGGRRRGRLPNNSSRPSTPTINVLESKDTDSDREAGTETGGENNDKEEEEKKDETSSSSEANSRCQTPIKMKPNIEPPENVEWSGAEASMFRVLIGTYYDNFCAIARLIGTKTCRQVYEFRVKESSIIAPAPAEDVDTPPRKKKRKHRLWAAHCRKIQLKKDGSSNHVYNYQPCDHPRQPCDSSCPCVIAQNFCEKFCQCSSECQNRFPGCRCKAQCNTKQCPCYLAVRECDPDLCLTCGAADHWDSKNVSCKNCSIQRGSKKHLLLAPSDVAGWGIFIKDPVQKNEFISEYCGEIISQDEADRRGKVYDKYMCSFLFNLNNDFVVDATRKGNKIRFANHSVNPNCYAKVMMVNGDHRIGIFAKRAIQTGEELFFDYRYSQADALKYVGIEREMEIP

[11] = target: Protein arginine N-methyltransferase 5 (Homo sapiens, UniProt O14744); assay: Inhibition of recombinant human PRMT5 using histone H2A as substrate by hotspot assay; details: read-out: IC50
Protein arginine N-methyltransferase 5, sequence (O14744 whole entry): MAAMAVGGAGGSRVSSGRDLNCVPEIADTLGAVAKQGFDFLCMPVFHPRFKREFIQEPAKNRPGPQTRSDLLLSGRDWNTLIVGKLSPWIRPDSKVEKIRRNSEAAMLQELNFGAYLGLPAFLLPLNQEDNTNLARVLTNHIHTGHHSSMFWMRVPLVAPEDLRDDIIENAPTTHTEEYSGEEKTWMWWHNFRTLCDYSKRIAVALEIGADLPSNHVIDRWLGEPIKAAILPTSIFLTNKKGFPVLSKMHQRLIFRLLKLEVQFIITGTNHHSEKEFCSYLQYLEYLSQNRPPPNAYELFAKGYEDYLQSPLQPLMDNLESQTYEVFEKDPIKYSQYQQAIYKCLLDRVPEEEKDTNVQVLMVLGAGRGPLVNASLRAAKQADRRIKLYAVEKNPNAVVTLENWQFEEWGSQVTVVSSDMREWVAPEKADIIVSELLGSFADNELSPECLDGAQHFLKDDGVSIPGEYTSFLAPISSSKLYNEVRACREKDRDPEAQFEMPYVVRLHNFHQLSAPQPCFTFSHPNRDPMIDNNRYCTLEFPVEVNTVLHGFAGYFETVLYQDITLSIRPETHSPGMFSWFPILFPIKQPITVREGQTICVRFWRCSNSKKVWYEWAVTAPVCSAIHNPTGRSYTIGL

[12] = target: T2, Protein arginine N-methyltransferase 7 (Homo sapiens, UniProt Q9NVM4); assay: Inhibition of recombinant human PRMT7 using GST-GAR as substrate by hotspot assay
T2 sequence (Q9NVM4 whole entry): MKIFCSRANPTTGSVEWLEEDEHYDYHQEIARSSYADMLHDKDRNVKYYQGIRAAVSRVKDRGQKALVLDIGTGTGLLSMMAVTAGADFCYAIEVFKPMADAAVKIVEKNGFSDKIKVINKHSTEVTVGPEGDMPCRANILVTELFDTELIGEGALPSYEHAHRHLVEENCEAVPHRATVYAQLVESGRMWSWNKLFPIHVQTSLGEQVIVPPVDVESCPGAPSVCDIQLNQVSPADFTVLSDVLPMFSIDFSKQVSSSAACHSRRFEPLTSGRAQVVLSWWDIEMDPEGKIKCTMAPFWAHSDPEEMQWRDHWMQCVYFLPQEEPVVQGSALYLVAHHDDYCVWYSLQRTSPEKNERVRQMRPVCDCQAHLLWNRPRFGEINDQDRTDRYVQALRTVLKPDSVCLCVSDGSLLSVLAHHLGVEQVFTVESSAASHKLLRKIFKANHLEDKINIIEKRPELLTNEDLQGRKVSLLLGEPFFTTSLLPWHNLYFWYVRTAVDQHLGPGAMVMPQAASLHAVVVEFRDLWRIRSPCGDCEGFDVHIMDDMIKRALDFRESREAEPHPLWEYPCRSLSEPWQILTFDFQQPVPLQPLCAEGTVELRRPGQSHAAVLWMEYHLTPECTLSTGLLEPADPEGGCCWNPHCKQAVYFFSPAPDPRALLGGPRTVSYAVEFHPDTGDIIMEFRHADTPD

[13] = target: Protein arginine N-methyltransferase 8 (Homo sapiens, UniProt Q9NR22); assay: Inhibition of recombinant human PRMT8 using histone H4 as substrate by hotspot assay
Protein arginine N-methyltransferase 8, sequence (Q9NR22 whole entry): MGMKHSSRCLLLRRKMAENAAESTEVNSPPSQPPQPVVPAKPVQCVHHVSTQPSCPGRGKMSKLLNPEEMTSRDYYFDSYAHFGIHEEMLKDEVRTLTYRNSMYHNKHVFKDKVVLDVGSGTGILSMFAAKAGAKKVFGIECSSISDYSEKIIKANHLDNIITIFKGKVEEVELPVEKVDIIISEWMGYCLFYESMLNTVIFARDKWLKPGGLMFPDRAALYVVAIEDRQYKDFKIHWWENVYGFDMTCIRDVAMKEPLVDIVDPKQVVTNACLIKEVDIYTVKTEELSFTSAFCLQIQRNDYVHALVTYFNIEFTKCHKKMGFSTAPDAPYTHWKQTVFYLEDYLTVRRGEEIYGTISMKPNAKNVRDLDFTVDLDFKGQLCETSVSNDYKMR

Histone-lysine N-methyltransferase, H3 lysine-79 specific, sequence (Q8TEK3 whole entry, looked up, the tested form may be a part): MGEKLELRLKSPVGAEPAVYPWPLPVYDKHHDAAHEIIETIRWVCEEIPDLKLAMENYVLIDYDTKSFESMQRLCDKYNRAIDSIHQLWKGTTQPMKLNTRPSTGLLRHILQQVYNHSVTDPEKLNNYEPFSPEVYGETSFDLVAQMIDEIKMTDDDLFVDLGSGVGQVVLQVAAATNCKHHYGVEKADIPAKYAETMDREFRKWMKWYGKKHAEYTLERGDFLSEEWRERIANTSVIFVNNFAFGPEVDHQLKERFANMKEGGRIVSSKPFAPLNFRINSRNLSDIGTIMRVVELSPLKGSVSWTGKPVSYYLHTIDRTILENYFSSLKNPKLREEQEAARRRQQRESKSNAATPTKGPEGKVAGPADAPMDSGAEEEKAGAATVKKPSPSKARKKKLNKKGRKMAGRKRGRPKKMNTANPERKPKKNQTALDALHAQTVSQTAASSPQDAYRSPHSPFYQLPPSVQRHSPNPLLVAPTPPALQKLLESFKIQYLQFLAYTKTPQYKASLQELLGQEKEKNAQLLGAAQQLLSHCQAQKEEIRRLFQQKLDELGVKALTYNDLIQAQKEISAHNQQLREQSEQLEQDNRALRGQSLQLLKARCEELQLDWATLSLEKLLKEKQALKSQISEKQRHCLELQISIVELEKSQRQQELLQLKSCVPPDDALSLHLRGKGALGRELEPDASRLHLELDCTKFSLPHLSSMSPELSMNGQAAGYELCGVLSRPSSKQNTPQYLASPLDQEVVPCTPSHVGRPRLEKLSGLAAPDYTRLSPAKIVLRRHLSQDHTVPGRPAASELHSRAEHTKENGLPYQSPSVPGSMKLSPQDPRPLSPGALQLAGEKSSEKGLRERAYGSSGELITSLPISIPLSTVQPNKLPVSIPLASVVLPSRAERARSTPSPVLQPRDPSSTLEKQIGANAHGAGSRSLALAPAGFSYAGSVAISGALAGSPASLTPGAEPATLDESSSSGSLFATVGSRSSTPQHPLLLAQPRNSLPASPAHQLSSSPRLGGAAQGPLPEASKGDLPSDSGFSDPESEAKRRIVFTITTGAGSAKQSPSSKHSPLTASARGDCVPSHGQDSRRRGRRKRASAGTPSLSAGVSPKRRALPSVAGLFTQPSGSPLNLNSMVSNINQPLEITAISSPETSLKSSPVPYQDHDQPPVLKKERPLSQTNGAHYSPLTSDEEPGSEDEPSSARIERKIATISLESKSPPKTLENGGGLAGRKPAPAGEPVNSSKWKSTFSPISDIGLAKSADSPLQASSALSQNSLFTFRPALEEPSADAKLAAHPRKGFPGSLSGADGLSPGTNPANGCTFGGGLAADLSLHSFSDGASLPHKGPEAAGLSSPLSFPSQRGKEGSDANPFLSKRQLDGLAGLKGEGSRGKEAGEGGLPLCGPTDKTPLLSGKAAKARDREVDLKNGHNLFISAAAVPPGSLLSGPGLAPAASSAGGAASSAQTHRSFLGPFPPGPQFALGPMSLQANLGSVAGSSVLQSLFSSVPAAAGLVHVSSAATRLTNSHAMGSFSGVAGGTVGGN

## CC(C)(C)c1ccc(NC(=O)c2ncn(CC(=O)NCCn3ccc4c(N)ncnc43)n2)cc1
[1]
  Activity: Dose-dependent effect
Bone marrow cell [2]
  IC50: 8.8 µM
Bone marrow cell [3]
  IC50: 4.2 µM
Bone marrow cell [4]
  inhibition at 30 µM: 100%
[5]
  inhibition: Dose-dependent effect
[6]
  inhibition: inactive
[7]
  inhibition: inactive
Bone marrow cell [8]
  Activity: Dose-dependent effect
[9]
  IC50: 248 µM
[10]
  IC50: Not Active
[11]
  IC50: 165 µM
[12]
  IC50: Not Active
[13]
  IC50: > 250 µM

— ChEMBL document CHEMBL4680176, “Identification of DOT1L inhibitors by structure-based virtual screening adapted from a nucleoside-focused library” (Eur J Med Chem, 2020)
